In the library only some 3.9% were active in any assay of this set; here they are far more common.
APP 5'UTR act: activates APP 5'UTR luciferase reporter | SH-SY5Y APP 5'UTR luciferase reporter, luminescence; zero percent = DMSO vehicle wells | activation, % at 2 µM | 1% of 190,000 active | AID 1276;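 active = activation above a set limit, based on mean plus 3 SD of controls, cut at about 140% in these data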
FLuc inhib CS: counter-screen for luciferase assay inhibitors: firefly luciferase inhibition | 1.5% of 200,000 active | ATPLite firefly luciferase biochemical luminescence, 10 min | AID 1006 | P08659 | inhibition, % at 10 µM;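 active = inhibition above about 50% when tested at 10 µM, limit read from the data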
Target sequence (P08659 whole entry, looked up): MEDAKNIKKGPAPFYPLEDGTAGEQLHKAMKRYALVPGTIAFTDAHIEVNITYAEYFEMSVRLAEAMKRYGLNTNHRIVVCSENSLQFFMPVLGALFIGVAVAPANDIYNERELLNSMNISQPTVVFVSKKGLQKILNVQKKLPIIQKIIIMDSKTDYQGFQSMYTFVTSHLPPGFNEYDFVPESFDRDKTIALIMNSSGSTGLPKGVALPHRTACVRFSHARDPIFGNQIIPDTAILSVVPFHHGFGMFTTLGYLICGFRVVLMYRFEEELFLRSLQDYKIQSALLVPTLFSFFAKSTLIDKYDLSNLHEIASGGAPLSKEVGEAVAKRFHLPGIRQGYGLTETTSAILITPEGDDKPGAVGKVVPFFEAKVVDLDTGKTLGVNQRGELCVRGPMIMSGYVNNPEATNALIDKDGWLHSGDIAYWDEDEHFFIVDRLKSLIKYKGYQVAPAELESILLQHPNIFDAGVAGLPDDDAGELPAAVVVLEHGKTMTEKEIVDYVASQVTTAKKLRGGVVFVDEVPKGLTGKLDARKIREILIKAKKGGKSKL
Rad51 HR inh: Rad51 (human) homologous recombination inhibition; 0.085% of 200,000 active; hRad51 DNA strand exchange, fluorescence dequenching; inhibition, % at 10 µM;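 active = inhibition above 40% at the single screening dose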
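Material: hRad51 filaments on single-stranded DNA; Reagent: Donor/quencher-labelled 47-bp dsDNA substrate; Compound: 10 µM final, single point; Schedule: 37 °C 15-min filament assembly, 30-min compound preincubation, 15-min exchange; Technique: FRET fluorescence, excitation 485 nm, emission 520 nm; Benchmarks: control wells and blank wells on each plate.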
NF-kB expr up: NF-kB expression increase, human neuronal cells; NF-kB reporter expression; stronger effect = higher value; fold change at 12.5 µM; 1.6% of 190,000 active; AID 1239; in the data active = fold change above about 3.3
FLuc stim CS: firefly luciferase counter-screen for stimulation assays | P08659 | ATPlite luciferase biochemical, luminescence, 10 min; 0 = ATP-free wells, 1 = DMSO control | activation factor at 10 µM | 200,000 tested, under 10 active | AID 1027;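 active = luciferase activation factor, scaled between plate controls, of at least 2 with compound at 10 µM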
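System: Luciferase/luciferin detection reagent, cell-free biochemical luciferase assay | Medium: PBS buffer for ATP | Dosing: Test compounds dosed from 2 mM stocks in 100% DMSO | Timing: 10 min at ambient temperature | Signal: Luminescence measurement of luciferase light output | Evaluation: Luciferase activation, seen as luminescence increase over controls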
STAT1 activator: increases IFN-gamma driven STAT1 reporter signal; NIH 3T3 STAT1-luciferase reporter, luminescence; 100% = IFN-gamma alone, no compound; 2.6% of 200,000 active; activation (% of control), % at 5.5 µM;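 active = activation above the screen-wide mean activation plus 3 SD, cut at about 130% in these data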
STAT1 activ conf: confirmation of STAT1 signaling activators; shares compounds with STAT1 activator; NIH 3T3 STAT1-luciferase reporter, IFN-gamma potentiation, luminescence; 100% = IFN-gamma EC80 alone, no compound; activation (% of control), % at 5.7 µM; 97% of 1,200 active;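 active = activation above a set limit carried over from the earlier primary STAT1 screen, cut at about 140% in these data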
NFkB act: counter-screen for STAT1 activators: NF-kappaB activation. activation (% of control), % at 5.7 µM. HEK293T NF-kB luciferase reporter, TNF-alpha stimulated, luminescence; 100% = TNF-alpha with vehicle only. 43% of 1,200 active. shares compounds with STAT1 activator;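 active = activation above the mean of solvent-only control wells plus 3 SD, set per campaign, cut at about 130% in these data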;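 note: TNF-alpha given at a submaximal dose yielding about 80% of full reporter signal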
STAT3 act STAT1c: counter-screen for STAT1 activators: human STAT3 activation; shares compounds with STAT1 activator; U3A cells STAT3-luciferase reporter, IL-6, luminescence; cells lack STAT1; 100 = IL-6 alone, no compound effect; activation (% of control), % at 5.7 µM; 46% of 1,200 active;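 active = activation above the solvent-only control well mean plus 3 SD, set per plate batch, cut at about 110% in these data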;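 note: higher means more STAT3 reporter activation so hits are non-selective activators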
A number is an active result; 0 = inactive; - = no result shown.

SMILES	APP 5'UTR act	FLuc inhib CS	Rad51 HR inh	NF-kB expr up	FLuc stim CS	STAT1 activator	STAT1 activ conf	NFkB act	STAT3 act STAT1c
Cc1ccccc1-c1nnc(Cc2ccccc2)o1	0	0	0	0	0	153.6	175.4	135.3	0
CN1C(=O)C(N=Nc2ccccc2C(=O)O)N(C)C1=S (stereo not drawn)	0	0	0	0	0	0	-	-	-
COc1ccc(-c2c(C)nn(-c3ccccc3)c2N)cc1	0	0	0	0	0	0	-	-	-
Cc1ccc(NC(=O)c2c(C)nc3ccccn23)cc1C	168	67	0	3.8	0	154	191	139	0
C/C(=N\NC(=O)c1c[nH]c2ccccc12)c1ccccn1	0	0	0	0	0	156.8	197.9	0	0
COc1ccc(N=Cc2nc(-c3ccccc3)oc2OC(C)=O)cc1	-	-	0	-	-	-	-	-	-
Cc1noc(C)c1COc1ccc(C(=O)OCC(=O)NCCN2C(=O)CSC2=O)cc1	0	0	0	0	0	0	-	-	-
CC(=O)c1cccc(NC(=O)c2csc3c2CCCCC3)c1	0	0	0	0	0	0	-	-	-
O=c1[nH]cnc2scc(-c3ccc(-c4ccccc4)cc3)c12	0	60	0	0	0	159	214	0	0
Cc1ccsc1C(=O)N/N=C/c1ccc2c(c1)OCO2	158.1	63.9	0	6.15	0	161.1	225.8	0	0
Cn1cc(C[C@H](NC(=O)OC(C)(C)C)C(=O)N[C@@H](CO)Cc2ccccc2)c2ccccc21	-	-	0	-	-	-	-	-	-
CC(C)(C)OC(=O)N/N=C\C=C\c1ccc2c(c1)OCO2	-	0	0	0	0	158.4	184.5	0	111.1
Cn1ccs/c1=N\C(=O)Nc1cccc(Cl)c1	0	0	-	3.7	0	156	184	134	0
C/C(=N/NC(=O)c1ccoc1C)c1cccc(NC(=O)C(F)(F)F)c1	0	0	0	0	0	155.7	0	0	0
Cc1cc(C(=O)COC(=O)c2ccc[nH]c2=O)c(C)n1-c1ccccc1F	-	-	0	-	-	-	-	-	-
Brc1ccccc1/C=N/Nc1ccc2ccccc2n1	0	0	0	9.4	0	158	191	0	146
O=C1CSC(c2ccccn2)N1c1ccc(F)cc1F (stereo not drawn)	0	0	0	0	0	0	-	-	-
CC(C)c1ccc(/C=N/NC(=O)c2cccc(Cl)c2)cc1	0	0	-	5.72	0	184.1	220.2	137.2	126.4
O=C(Nc1ccc(O)cc1)c1c(O)c2c([nH]c1=O)CCCC2	162	0	0	0	0	155	205	139	0
CC(=O)c1ccccc1OC(=O)COc1ccc(Cl)cc1C	0	0	0	0	0	0	-	-	-
COc1ccc(/C=C/c2nc3ccccc3n2Cc2ccc(OC)c(OC)c2)cc1	180.6	83.1	0	6.79	0	184.1	182.7	135.0	124.9
O=C(N/N=C\c1ccco1)Nc1cccc(Cl)c1	0	0	0	3.3	0	153	172	133	0
CS(=O)(=O)c1ccc(C(=O)OCC(=O)NC(=O)C2CCCCC2)cc1[N+](=O)[O-]	0	0	0	0	0	0	-	-	-
CC(C)(C)c1ccc2c(c1)C(=O)c1ccccc1C2=O	162	72	0	5.3	0	162	209	0	0
O=C(N/N=C/c1ccc2c(c1)OCO2)c1cccs1	0	75.2	-	4.3	0	174.4	204.0	133.5	117.0
SMILES	APP 5'UTR act	FLuc inhib CS	Rad51 HR inh	NF-kB expr up	FLuc stim CS	STAT1 activator	STAT1 activ conf	NFkB act	STAT3 act STAT1c
CCOc1ccc(NC(=O)c2csc3c2CCCC3)cc1	0	0	-	3.85	0	171.4	197.9	138.7	0
NC(=O)C1CC(=O)N(c2ccc(OCc3c(Cl)cccc3Cl)cc2)C1 (stereo not drawn)	0	0	0	0	0	0	-	-	-
CCc1ccc(Nc2nnc(SCC(=O)Nc3sccc3C(N)=O)s2)cc1	0	0	0	0	0	0	-	-	-
COC(C/C=C\C(=O)[C@@H](C)OCc1ccccc1)OC	-	-	0	-	-	-	-	-	-
O=Cc1cn(-c2ccccc2)nc1-c1ccc2c(c1)OCCO2	140	0	0	6.9	0	160	193	134	0
CC(C)(C)C1C/C(=C/c2ccccn2)C(=O)/C(=C/c2ccccn2)C1 (stereo not drawn)	0	0	0	0	0	221	199	0	0
Cc1ccc(NCc2nnc(SCC(=O)N3c4ccccc4Sc4ccccc43)o2)c(C)c1	-	0	0	0	0	0	-	-	-
COc1ccc(NC2=Nc3cccc4cccc2c34)cc1OC	0	0	0	0	0	0	-	-	-
COCCn1c(C)cc(C(=O)CSc2ccc(NC(C)=O)cc2)c1C	0	0	0	0	0	0	-	-	-
Cc1cc(C(=O)CSc2nc3ccccc3[nH]2)c(C)n1Cc1ccco1	213.6	0	0	0	0	164.7	208.7	0	0
CC1C/C(=C/c2ccccn2)C(=O)/C(=C/c2ccccn2)C1 (stereo not drawn)	0	0	0	0	0	235	0	0	0
COc1ccc2cc(CN(CC3CCCO3)C(=S)NCc3ccco3)c(=O)[nH]c2c1 (stereo not drawn)	0	0	0	0	0	0	-	-	-
Cc1ccsc1/C=N/NC(=O)Nc1ccccc1	147.1	0	0	3.96	0	172.4	191.7	0	0
O=C(O)c1ccc(-c2nc(-c3ccccc3)cs2)cc1	0	0	0	0	0	156.9	178.6	0	128.5
O=C(c1ccc2c(c1)OCO2)C1CCCN(C(=O)c2cnn(Cc3ccccc3)c2)C1 (stereo not drawn)	0	0	0	0	0	0	-	-	-
Cc1nn(-c2ccccc2)c(Cl)c1/C=N/Nc1nc2ccccc2[nH]1	0	64.9	0	0	0	215.8	291.0	0	0
CCCC1=NN(c2ccc([N+](=O)[O-])cc2)C(=O)/C1=C/N(C)C	0	0	0	0	0	0	-	-	-
COc1cccc(N=Cc2nc(-c3ccccc3)oc2OC(C)=O)c1	-	-	0	-	-	-	-	-	-
CCOc1ccc(/C=N/N(C)c2ccccc2)cc1OC	0	0	0	4.9	0	163	187	142	0
O=C(O)c1ccccc1C(=O)Nc1ccc(-c2csc(-c3ccccc3)n2)cc1	0	0	0	0	0	157.4	141.4	0	0
CC(=O)Nc1cccc(NC(=O)C2CC(=O)N(c3ccc(C)cc3)C2)c1 (stereo not drawn)	0	0	0	0	0	0	-	-	-
CC1=C(C)/C(=N\OS(=O)(=O)c2ccc(C)cc2)C=CC1=O	0	0	0	0	0	0	-	-	-

Assay outcomes (PubChem BioAssay)
